Test results published in ChEMBL document CHEMBL4138044, “Withaferin A induces cell death and differentiation in multiple myeloma cancer stem cells” (Medchemcomm, 2017).
pIC50: −log10 of the molar value.

What was measured:
[1] = test system: Multiple myeloma cancer stem cell; test: Antiproliferative activity against human multiple myeloma cancer stem cells after 72 hrs by MTT assay; format: functional, cell-based
Summary of the method: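 MM-CSCs plated at 5000 cells/well and allowed to adhere 24 h, then exposed to 0–10 μM WFA for 72 h. MTT added for 2 h. Growth taken as absorbance relative to vehicle-control wells ×100. IC50 fitted from at least five concentrations; mean of three independent experiments ± SEM.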

[2] = Antiproliferative activity against human […] cells after 72 hrs by XTT assay; format: functional, cell-based
Summary of the method: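 RPMI 8226 cells in RPMI 1640 with 10% FBS, plated at 15 000 cells/well and treated immediately with 0–10 μM WFA for 72 h. XTT added for 4 h. Growth as absorbance relative to vehicle control ×100. IC50 fitted from at least five concentrations; mean of three independent experiments ± SEM.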

pIC50 [1]: 8.08
SMILES: CC(C)C[C@H](NC(=O)[C@H](Cc1ccccc1)NC(=O)c1cnccn1)B(O)O [BORTEZOMIB]
pIC50 [2]: 8.44
